This is an account of results in ChEMBL document CHEMBL1126881, “3-Nitro-3,4-dihydro-2(1H)-quinolones. Excitatory amino acid antagonists acting at glycine-site NMDA and (RS)-alpha-amino-3-hydroxy-5-methyl-4-isoxazolepropionic acid receptors” (J Med Chem, 1993).

Data set [1] in a line: pKa value was determined; Value ranges from 5-6. It counts as physicochemical.
Data set [2] deals with Mus musculus. The experiment in a line: In vivo evaluation to protect DBA/2 mice against audiogenic seizure at 75 mg/kg ip 30 min prior to noise stimulation; 2 out of 8 mouse effected. In kind it is functional. To be noted: route intraperitoneal.
Data set [3] concerns the target Glutamate receptor ionotropic, NMDA 1 (Rattus norvegicus, UniProt P35439). Description: Binding affinity towards NMDA receptor to displace [3H]L-689,560 from rat cortical membranes.
The species entered for data set [4] is Rattus norvegicus. The experiment in a line: In vitro evaluation to antagonize NMDA responses in rat cortical slice preparation. It counts as functional. In outline: (§1)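 Rat cortical slice preparation. Apparent Kb was calculated from the rightward shift of the agonist (NMDA or AMPA) concentration-response curve produced by the antagonist. Values are means of three determinations.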

The species entered for data set [5] is Rattus norvegicus. The experiment in a line: In vitro evaluation to antagonize AMPA responses in rat cortical slice preparation. It counts as functional. In outline:
as §1

The nature of data set [6]: pKa value was determined. In kind it is physicochemical.
Data set [7] relates to Mus musculus. Description: In vivo evaluation to protect DBA/2 mice against audiogenic seizure at 50 mg/kg ip 30 min prior to noise stimulation; 0 out of 8 mouse effected. In kind it is functional. The note with it: route intraperitoneal.
Data set [8] concerns Mus musculus. The experiment in a line: In vivo evaluation to protect DBA/2 mice against audiogenic seizure at 100 mg/kg ip 30 min prior to noise stimulation; 0 out of 8 mouse effected. It counts as functional. To be noted: route intraperitoneal.
Data set [9] concerns Mus musculus. Description: In vivo evaluation to protect DBA/2 mice against audiogenic seizure ip 30 min prior to noise stimulation. In kind it is functional. In outline:
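DBA/2 mice dosed intraperitoneally 30 min before noise stimulation and scored for protection against audiogenic seizure. Results are reported as ED50 (mg/kg) or as number protected/number tested at a single dose (50, 75 or 100 mg/kg, groups of 8).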

One may read the pKa as the negative logarithm of the acid dissociation constant. A higher pKa goes with a group that holds its proton tightly. A word on the IC50: it is the point on the concentration scale where inhibition reaches its midpoint. Low values mean greater potency in that assay, high ones weaker potency in that assay. For the molecule `COC(=O)CC1c2ccc(Cl)cc2NC(=O)C1[N+](=O)[O-]` (stereo not given), the pKa in [1] is ~5. Moreover, the Protected with Mus musculus [2] was determined as 2. The molecule further displayed an IC50 in data set [3] of 1.32 µM. In addition, the figures for the Kb in the data set listed under Rattus norvegicus [4] and in the data set listed under Rattus norvegicus [5] were 7 µM and 139 µM, respectively.
Consider `COC(=O)CC1c2ccc(Cl)cc2NC(=O)C1S(C)(=O)=O` (stereo not given), for which the pKa in data set [6] is > 11. Further, the IC50 in [3] was > 100 µM.
`O=C(CC1c2ccc(Cl)cc2NC(=O)C1[N+](=O)[O-])Nc1ccccc1` (stereo not given): in data set [3], the IC50 was found to be 7.43 µM. For the same molecule, in the data set filed under Rattus norvegicus [4], the Kb is > 10 µM.
`COC(=O)CC1c2ccc(Cl)cc2NC(=O)C1S(=O)(=O)c1ccccc1` (stereo not given) yielded a pKa in data set [6] of 10.8. Moreover, the half-maximal inhibitory concentration (IC50) in [3] is > 100 µM.
As to `CCOC(=O)CC1c2ccc(Cl)cc2NC(=O)C1[N+](=O)[O-]` (stereo not given), the IC50 in data set [3] was determined as 2.23 µM. Further, in the data set filed under Rattus norvegicus [4], the Kb was 8.1 µM.
Consider `COC(=O)CC1c2ccc(Cl)cc2NC(=O)C1C(=O)OC` (stereo not given), for which the pKa in [6] is > 11. The IC50 in data set [3] was > 100 µM.
For `CNC(=O)CC1c2ccc(Cl)cc2NC(=O)C1[N+](=O)[O-]` (stereo not given), the half-inhibitory concentration (IC50) in data set [3] came to 12.4 µM. Also, the Kb in the data set listed under Rattus norvegicus [4] is reported as >30.
On to `COC(=O)Cc1c(C(=O)OC)c(O)nc2cc(Cl)ccc12`, for which, in [3], the IC50 is > 100 µM.
As to `COC(=O)CC1c2ccc(Cl)cc2NC(=O)C1C#N` (stereo not given), in data set [6], the pKa was found to be 10.2. The IC50 in data set [3] was found to be 12 µM.
`COC(=O)CC1c2ccc(Cl)cc2NC(=O)C1S(=O)(=O)c1ccc([N+](=O)[O-])cc1` (stereo not given) yielded a pKa in data set [6] of 9.9. In addition, the IC50 in data set [3] is > 100 µM.
`CN(C(=O)CC1c2ccc(Cl)cc2NC(=O)C1[N+](=O)[O-])c1ccccc1` (stereo not given): in the data set on Mus musculus [7], the Protected was determined as 0. In data set [3], the IC50 stood at 1.84 µM. For the same molecule, the Kb in the data set listed under Rattus norvegicus [4] is > 10 µM.
As to `CN(C)C(=O)CC1c2ccc(Cl)cc2NC(=O)C1[N+](=O)[O-]` (stereo not given), the Protected in the data set with Mus musculus [8] is 0. Moreover, the Kb in the data set filed under Rattus norvegicus [4] is 22.2 µM.
As for `COC(=O)CC1CC(=O)Nc2cc(Cl)ccc21` (stereo not given), the half-maximal inhibitory concentration (IC50) in data set [3] was > 100 µM.
What is called ED50 is the midpoint of the dose-response relation. Read a low ED50 as greater potency. Consider `O=C1Nc2cc(Cl)ccc2CC1[N+](=O)[O-]` (stereo not given), for which it took a dose of 13.2 mg/kg to reach the 50% effect level in the data set on Mus musculus [9] (ED50). In [3], the IC50 came out at 0.414 µM. For the same molecule, the values for the Kb in the data set filed under Rattus norvegicus [4] and in the data set filed under Rattus norvegicus [5] were 6.7 µM and 9.2 µM, respectively.
With `O=C(CC1c2ccc(Cl)cc2NC(=O)C1[N+](=O)[O-])NCc1ccccc1` (stereo not given), the Protected in the data set on Mus musculus [8] stood at 0. For the same molecule, in data set [3], the IC50 was found to be 2.53 µM.
In data set [3], `COC(=O)CC1c2ccccc2NC(=O)C1[N+](=O)[O-]` (stereo not given) showed an IC50 of 28.6 µM.
As to `COC(=O)CC1c2ccc(Cl)cc2NC(=O)C1C(=O)c1ccccc1` (stereo not given), the pKa in data set [6] is ~9. In addition, in data set [3], the half-maximal inhibitory concentration (IC50) was > 100 µM.
In the data set with Mus musculus [8], `Cc1noc(CC2c3ccc(Cl)cc3NC(=O)C2[N+](=O)[O-])n1` (stereo not given) gave a Protected of 0. Further, the IC50 in data set [3] came to 5.59 µM. This molecule also came in with a Kb in the data set filed under Rattus norvegicus [4] of 25.9 µM.
